Test results: ChEMBL document CHEMBL1140872, “Discovery of a potent and selective inhibitor for human carbonyl reductase 1 from propionate scanning applied to the macrolide zearalenone” (Bioorg Med Chem, 2009)

Key:
[1] = target: Heat shock protein HSP90 (Homo sapiens) (UniProt P07900+P08238)
[2] = target: T1, Mitogen-activated protein kinase kinase kinase 5 (Homo sapiens) (UniProt Q99683); test: Binding affinity to human recombinant MAP3K5 expressed in Escherichia coli assessed as thermal shift by differential scanning fluorimetry
T1 sequence (whole entry): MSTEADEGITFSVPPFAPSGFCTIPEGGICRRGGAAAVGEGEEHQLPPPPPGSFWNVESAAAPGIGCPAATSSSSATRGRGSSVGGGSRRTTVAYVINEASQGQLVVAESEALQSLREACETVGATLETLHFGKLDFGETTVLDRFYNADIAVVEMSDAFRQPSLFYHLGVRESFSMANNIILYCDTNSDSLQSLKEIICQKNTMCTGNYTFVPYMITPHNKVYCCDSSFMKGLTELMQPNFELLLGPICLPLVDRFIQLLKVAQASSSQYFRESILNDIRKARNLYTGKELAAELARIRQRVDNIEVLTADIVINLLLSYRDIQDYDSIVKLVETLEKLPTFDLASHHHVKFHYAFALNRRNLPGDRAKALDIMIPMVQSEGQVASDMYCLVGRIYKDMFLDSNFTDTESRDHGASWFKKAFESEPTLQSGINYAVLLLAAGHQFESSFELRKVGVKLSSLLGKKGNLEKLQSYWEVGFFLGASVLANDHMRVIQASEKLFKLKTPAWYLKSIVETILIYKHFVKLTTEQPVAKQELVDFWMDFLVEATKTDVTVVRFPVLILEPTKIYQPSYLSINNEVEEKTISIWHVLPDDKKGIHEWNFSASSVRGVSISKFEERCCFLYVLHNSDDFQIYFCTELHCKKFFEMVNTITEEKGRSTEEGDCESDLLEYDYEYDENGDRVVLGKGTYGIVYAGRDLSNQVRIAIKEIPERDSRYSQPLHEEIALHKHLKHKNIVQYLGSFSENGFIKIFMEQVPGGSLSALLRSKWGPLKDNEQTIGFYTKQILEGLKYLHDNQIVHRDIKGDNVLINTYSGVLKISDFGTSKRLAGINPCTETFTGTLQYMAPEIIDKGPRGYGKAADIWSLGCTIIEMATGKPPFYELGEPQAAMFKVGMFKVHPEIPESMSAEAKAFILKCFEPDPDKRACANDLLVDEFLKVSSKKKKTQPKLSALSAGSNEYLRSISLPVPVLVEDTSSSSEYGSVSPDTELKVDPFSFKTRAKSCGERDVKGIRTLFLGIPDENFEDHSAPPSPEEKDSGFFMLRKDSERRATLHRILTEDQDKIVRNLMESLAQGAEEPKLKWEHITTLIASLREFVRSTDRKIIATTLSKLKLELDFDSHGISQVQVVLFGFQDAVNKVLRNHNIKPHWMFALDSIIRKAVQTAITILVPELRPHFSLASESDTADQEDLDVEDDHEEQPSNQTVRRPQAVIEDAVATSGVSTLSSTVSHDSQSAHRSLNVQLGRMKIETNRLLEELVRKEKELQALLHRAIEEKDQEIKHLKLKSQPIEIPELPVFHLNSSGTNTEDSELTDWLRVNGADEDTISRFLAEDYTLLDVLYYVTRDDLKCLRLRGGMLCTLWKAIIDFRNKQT
Method in brief: (§1)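 Thermal-shift (DSF) binding assay with purified recombinant catalytic domains or proteins carrying an N- or C-terminal His6 tag or GST fusion. Purity was >95% by SDS/PAGE and identity was confirmed by MS. Protein was at 2 µM final in 10 mM HEPES pH 7.5 and 150 mM NaCl. Tm shift is reported, with 2 °C as the threshold for binding.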

[3] = target: T2, Carbonyl reductase [NADPH] 1 (Homo sapiens) (UniProt P16152); test: Binding affinity to human recombinant carbonyl reductase 1 expressed in Escherichia coli assessed as thermal shift by differential scanning fluorimetry in presence of NADPH
T2 sequence (whole entry): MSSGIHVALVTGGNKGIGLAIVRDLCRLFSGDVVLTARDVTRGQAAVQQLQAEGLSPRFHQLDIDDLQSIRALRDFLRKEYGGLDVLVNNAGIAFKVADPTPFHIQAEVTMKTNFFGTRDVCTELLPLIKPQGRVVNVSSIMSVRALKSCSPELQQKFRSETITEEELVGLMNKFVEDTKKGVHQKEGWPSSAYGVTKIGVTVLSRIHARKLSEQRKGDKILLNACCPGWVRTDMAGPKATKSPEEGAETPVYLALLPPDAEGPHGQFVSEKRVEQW
Method in brief: as §1

[4] = target: Mitogen-activated protein kinase 11 (Homo sapiens) (UniProt Q15759); test: Binding affinity to human recombinant MAPK11 expressed in Escherichia coli assessed as thermal shift by differential scanning fluorimetry
Sequence of Mitogen-activated protein kinase 11 (Homo sapiens) (Q15759 whole entry): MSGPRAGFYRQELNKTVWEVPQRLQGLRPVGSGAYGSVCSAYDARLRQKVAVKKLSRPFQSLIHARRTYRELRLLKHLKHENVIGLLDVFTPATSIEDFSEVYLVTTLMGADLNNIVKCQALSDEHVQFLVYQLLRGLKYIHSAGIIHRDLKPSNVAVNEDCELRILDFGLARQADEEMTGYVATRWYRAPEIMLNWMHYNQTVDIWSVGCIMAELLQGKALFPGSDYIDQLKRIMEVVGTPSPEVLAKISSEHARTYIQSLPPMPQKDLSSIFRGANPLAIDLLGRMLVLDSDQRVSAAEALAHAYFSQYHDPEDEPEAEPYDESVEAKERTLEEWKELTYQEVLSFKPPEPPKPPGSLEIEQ
Method in brief: as §1

[5] = target: Mitogen-activated protein kinase 6 (Homo sapiens) (UniProt Q16659); test: Binding affinity to human recombinant MAPK6 expressed in Escherichia coli assessed as thermal shift by differential scanning fluorimetry
Sequence of Mitogen-activated protein kinase 6 (Homo sapiens) (Q16659 whole entry): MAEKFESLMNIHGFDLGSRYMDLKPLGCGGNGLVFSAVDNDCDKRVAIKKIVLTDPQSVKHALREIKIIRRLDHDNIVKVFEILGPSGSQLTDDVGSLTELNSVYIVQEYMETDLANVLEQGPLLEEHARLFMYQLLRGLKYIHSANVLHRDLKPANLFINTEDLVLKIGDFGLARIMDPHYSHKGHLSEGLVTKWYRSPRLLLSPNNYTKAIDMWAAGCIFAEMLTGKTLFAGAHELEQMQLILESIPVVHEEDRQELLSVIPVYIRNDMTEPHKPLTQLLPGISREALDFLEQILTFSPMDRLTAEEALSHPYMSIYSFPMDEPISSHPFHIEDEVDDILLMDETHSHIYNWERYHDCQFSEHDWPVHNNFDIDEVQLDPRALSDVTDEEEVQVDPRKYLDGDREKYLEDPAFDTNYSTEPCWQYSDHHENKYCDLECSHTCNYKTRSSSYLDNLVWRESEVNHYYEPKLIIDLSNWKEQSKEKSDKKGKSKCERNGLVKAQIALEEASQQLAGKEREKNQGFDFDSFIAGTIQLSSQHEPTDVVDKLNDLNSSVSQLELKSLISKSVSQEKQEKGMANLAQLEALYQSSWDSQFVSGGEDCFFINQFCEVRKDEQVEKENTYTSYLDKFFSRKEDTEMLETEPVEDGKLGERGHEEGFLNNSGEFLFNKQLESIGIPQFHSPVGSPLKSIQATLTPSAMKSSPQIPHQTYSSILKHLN
Method in brief: as §1

[6] = target: Serine/threonine-protein kinase pim-3 (Homo sapiens) (UniProt Q86V86); test: Binding affinity to human recombinant PIM3 expressed in Escherichia coli assessed as thermal shift by differential scanning fluorimetry
Method in brief: as §1

[7] = target: STE20-like serine/threonine-protein kinase (Homo sapiens) (UniProt Q9H2G2); test: Binding affinity to human recombinant SLK expressed in Escherichia coli assessed as thermal shift by differential scanning fluorimetry
Sequence of STE20-like serine/threonine-protein kinase (Homo sapiens) (Q9H2G2 whole entry, looked up): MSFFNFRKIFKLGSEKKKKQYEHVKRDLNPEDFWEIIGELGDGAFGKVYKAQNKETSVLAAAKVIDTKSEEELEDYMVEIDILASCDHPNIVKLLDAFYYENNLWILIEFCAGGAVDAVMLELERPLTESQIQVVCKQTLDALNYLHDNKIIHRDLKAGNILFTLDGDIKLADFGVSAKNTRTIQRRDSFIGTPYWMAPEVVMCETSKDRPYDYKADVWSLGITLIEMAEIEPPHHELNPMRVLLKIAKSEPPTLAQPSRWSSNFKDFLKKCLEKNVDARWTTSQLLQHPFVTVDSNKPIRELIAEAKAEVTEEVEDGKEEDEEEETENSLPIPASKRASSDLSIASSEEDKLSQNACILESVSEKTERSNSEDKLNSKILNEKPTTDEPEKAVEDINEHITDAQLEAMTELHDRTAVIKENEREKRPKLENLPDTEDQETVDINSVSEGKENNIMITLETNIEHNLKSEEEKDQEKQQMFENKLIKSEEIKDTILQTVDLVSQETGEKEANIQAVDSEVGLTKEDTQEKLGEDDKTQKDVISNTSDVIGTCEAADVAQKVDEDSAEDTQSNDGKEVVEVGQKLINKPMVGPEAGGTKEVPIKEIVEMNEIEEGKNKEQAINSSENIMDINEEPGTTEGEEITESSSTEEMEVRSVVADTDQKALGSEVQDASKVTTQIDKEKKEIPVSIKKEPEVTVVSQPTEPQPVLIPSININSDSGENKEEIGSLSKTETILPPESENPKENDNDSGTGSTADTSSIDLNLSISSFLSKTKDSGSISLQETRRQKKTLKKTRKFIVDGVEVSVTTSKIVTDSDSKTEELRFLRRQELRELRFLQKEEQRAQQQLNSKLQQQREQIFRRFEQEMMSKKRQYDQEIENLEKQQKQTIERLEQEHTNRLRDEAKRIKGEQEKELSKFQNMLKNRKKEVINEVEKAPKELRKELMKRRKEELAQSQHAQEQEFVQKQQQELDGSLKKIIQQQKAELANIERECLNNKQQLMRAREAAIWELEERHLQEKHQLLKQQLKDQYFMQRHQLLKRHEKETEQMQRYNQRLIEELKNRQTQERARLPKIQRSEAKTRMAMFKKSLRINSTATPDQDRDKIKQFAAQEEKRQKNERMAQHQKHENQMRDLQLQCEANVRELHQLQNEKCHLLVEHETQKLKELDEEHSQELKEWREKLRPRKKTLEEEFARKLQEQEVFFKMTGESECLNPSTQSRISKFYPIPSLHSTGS
Method in brief: as §1

[8] = target: T2, Carbonyl reductase [NADPH] 1 (Homo sapiens); test: Binding affinity to human recombinant carbonyl reductase 1 expressed in Escherichia coli assessed as NADPH oxidation at 200 uM relative to isatin
Method in brief: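 Substrate test used 200 nM purified CBR1 and 200 µM NADPH, injected onto compound at 200 µM in 50 mM sodium phosphate pH 6.8 with 1 mM MgCl2. NADPH oxidation was read as the fluorescence decrease at 460 nm (excitation 355 nm). Rate came from linear regression after normalizing to the fluorescence rise on injection. Run in triplicate and expressed as % of the isatin rate.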

[9] = target: T3, Carbonyl reductase [NADPH] 3 (Homo sapiens) (UniProt O75828); test: Binding affinity to human recombinant carbonyl reductase 3 expressed in Escherichia coli assessed as thermal shift by differential scanning fluorimetry in absence of cofactor
T3 sequence (whole entry): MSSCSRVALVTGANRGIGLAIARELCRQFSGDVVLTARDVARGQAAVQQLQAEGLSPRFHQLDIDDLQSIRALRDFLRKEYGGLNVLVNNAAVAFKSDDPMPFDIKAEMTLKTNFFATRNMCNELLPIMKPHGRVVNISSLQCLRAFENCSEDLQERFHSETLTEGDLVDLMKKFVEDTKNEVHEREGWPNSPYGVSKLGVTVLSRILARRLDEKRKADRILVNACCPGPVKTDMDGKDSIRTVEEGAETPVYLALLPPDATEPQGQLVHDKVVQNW
Method in brief: as §1

C[C@H]1CCCC(=O)CCC/C=C/c2cc(O)cc(O)c2C(=O)O1
Tm [1]: 2.3 °C
Tm [2]: < 2 °C
Tm [3]: < 2 °C
Tm [4]: < 2 °C
Tm [5]: < 2 °C
Tm [6]: < 2 °C
Tm [7]: 4.4 °C
Activity [8]: 5.7%
Tm [9]: < 2 °C

COC1=C2C[C@@H](C)C[C@H](OC)[C@H](O)[C@@H](C)/C=C(\C)[C@H](OC(N)=O)[C@@H](OC)/C=C\C=C(/C)C(=O)NC(=CC1=O)C2=O
Tm [2]: < 2 °C
Tm [3]: < 2 °C
Tm [4]: < 2 °C
Tm [5]: < 2 °C
Tm [6]: < 2 °C
Tm [7]: < 2 °C
Tm [9]: < 2 °C

C[C@H]1CCCC(=O)[C@@H](C)CC/C=C/c2cc(O)cc(O)c2C(=O)O1
Tm [1]: < 2 °C
Tm [2]: < 2 °C
Tm [3]: < 2 °C
Tm [4]: < 2 °C
Tm [5]: < 2 °C
Tm [6]: < 2 °C
Tm [7]: 3.5 °C
Tm [9]: < 2 °C

COc1cc(O)c2c(c1)/C=C/CC[C@H](C)C(=O)CCC[C@H](C)OC2=O
Tm [1]: < 2 °C
Tm [2]: < 2 °C
Tm [3]: < 2 °C
Tm [4]: < 2 °C
Tm [5]: < 2 °C
Tm [6]: < 2 °C
Tm [7]: 2.5 °C
Activity [8]: 1.5%
Tm [9]: < 2 °C

COc1cc2c(c(OC)c1)C(=O)O[C@@H](C)CCC[C@@H](O)[C@@H](C)CC/C=C/2
Tm [1]: < 2 °C
Tm [2]: < 2 °C
Tm [3]: < 2 °C
Tm [4]: < 2 °C
Tm [5]: < 2 °C
Tm [6]: < 2 °C
Tm [7]: < 2 °C
Tm [9]: < 2 °C

COc1cc2c(c(OC)c1)C(=O)O[C@@H](C)CCCC(=O)[C@@H](C)CC/C=C/2
Tm [1]: < 2 °C
Tm [2]: < 2 °C
Tm [3]: < 2 °C
Tm [4]: < 2 °C
Tm [5]: < 2 °C
Tm [6]: < 2 °C
Tm [7]: < 2 °C
Activity [8]: 31.3%
Tm [9]: < 2 °C

C[C@@H]1C[C@H]2O[C@@H]2/C=C\C=C\C(=O)Cc2c(Cl)c(O)cc(O)c2C(=O)O1 [RADICICOL]
Tm [2]: < 2 °C
Tm [3]: < 2 °C
Tm [4]: < 2 °C
Tm [5]: < 2 °C
Tm [6]: < 2 °C
Tm [7]: < 2 °C
Tm [9]: < 2 °C
